Data on one molecule can be found in ChEMBL document CHEMBL4396917, “Synthesis and biological evaluation of novel benzylidene-succinimide derivatives as noncytotoxic antiangiogenic inhibitors with anticolorectal cancer activity in vivo” (Eur J Med Chem, 2019).

The subject of data set [1] is HUVEC. Kind of data set: Induction of apoptosis in VEGF-stimulated HUVEC assessed as late apoptotic cells at 20 uM after 24 hrs by Annexin V-FITC/propidium iodide staining based flow cytometric analysis (reference value: 11.3%). In kind it is cell-based. Conditions: human. An outline of the steps:
(§1)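 HUVECs plated at 5×10^5 per well and treated 24 h with 1, 5, 10 or 20 μM. Detached and adherent cells were pooled, washed in ice-cold PBS and resuspended in fresh medium. 1×10^5 cells were stained with annexin-V-FITC in annexin-V buffer for 20 min in the dark, then PI (50 μg/mL) was added. Read-out by flow cytometry.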

Data set [2] has as its system HUVEC. The data set can be described thus: Induction of apoptosis in VEGF-stimulated HUVEC assessed as PARP cleavage at 1 to 20 uM by Western blot analysis. In kind it is cell-based. Particulars: human.
For data set [3], the system named is HUVEC. Kind of data set: Induction of apoptosis in VEGF-stimulated HUVEC assessed as necrotic cells at 5 uM after 24 hrs by Annexin V-FITC/propidium iodide staining based flow cytometric analysis (reference value: 12.1%). In kind it is cell-based. Conditions: human. Summed up:
as §1

Data set [4] relates to HT-29. The data set can be described thus: Antiangiogenic activity against human HT-29 cells xenografted in mouse assessed as mean vessel density in tumour at 20 to 60 mg/kg, po administered every other day for 3 weeks measured at 20 days post-treatment. The class given is functional.
Data set [5] has as its system HUVEC. The data set can be described thus: Antiinvasive activity in HUVEC assessed as inhibition of VEGF-induced cell invasion at 20 uM after 6 hrs by crystal violet staining based transwell assay relative to control. In kind it is functional. Particulars: Homo sapiens. Summed up: (§2)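 Transwell: 1×10⁴ HUVECs in serum-free M200 in top chamber with vehicle or compound; bottom chamber M200 with 10% FBS; 6 h at 37°C; cells on membrane underside fixed in 4% paraformaldehyde, stained 0.1% crystal violet, imaged and counted.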

For data set [6], the system named is HepG2. Kind of data set: Cytotoxicity against human HepG2 cells assessed as reduction in cell growth after 72 hrs by MTT assay. The class given is cell-based. Particulars: HepG2, 72 h.
The test system of data set [7] is HUVEC. The data set can be described thus: Inhibition of Akt/mTOR signalling in VEGF-induced HUVEC assessed as reduction in mTOR phosphorylation at Ser2448 residue at 1 to 20 uM pre-incubated for 1.5 hrs followed by VEGF stimulation and measured after 30 mins by Western blot analysis. Conditions: Homo sapiens. The class given is cell-based. Summed up: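 HUVECs were starved overnight, pretreated 1.5 h with 1, 5, 10 or 20 μM, then stimulated with VEGF (50 ng/mL) for 30 min. Lysates were equalized by Bradford assay, about 20 μg protein was resolved on gradient SDS-PAGE and immunoblotted with phospho-specific antibodies. Detection by HRP secondary antibodies and ECL.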

For data set [8], the system named is HT-29. The data set can be described thus: Induction of apoptosis in human HT-29 cells assessed as early apoptotic cells at 5 uM after 72 hrs by Annexin V-FITC/propidium iodide staining based flow cytometric analysis (reference value: 5.3%). The class given is cell-based. Conditions: ht-29, 72 h.
Data set [9] relates to HT-29. Kind of data set: Induction of apoptosis in human HT-29 cells assessed as PARP cleavage up to 20 uM after 24 to 72 hrs by Western blot analysis. The class given is cell-based.
The test system of data set [10] is HT-29. The data set can be described thus: Antiangiogenic activity in human HT-29 cells assessed as decrease in secreted MMP9 activity at 1 to 20 uM after 24 hrs by gelatin zymography. The class given is functional, cell-based. Summed up:
(§3)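 HT29 cells treated 1, 5, 10 or 20 μM for 24 h; supernatant run non-reducing on 10% SDS-PAGE with 2% gelatin; SDS removed with 2% Triton X-100, gel incubated 48 h at 37°C in Tris pH 7.5/NaCl/CaCl2 buffer, Coomassie stained; clear MMP-2 and MMP-9 bands quantified by densitometry.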

Data set [11] can be described thus: Induction of apoptosis in human HT-29 cells assessed as viable cells at 10 uM after 24 hrs by Annexin V-FITC/propidium iodide staining based flow cytometric analysis (reference value: 80.8%). In kind it is cell-based. Conditions: read-out: Activity.
The target of data set [12] is Vascular endothelial growth factor receptor 2 (Homo sapiens) (UniProt P35968). The data set can be described thus: Inhibition of VEGFR2 in VEGF-stimulated HUVEC assessed as downregulation of AKT phosphorylation at Ser473 residue at 1 to 10 uM pre-incubated for 2 hrs followed by VEGF stimulation and measured after 15 mins by Western blot analysis. In kind it is cell-based. Summed up:
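HUVECs serum-starved overnight, pretreated 2 h with 1, 2.5, 5 or 10 μM compound, then stimulated 15 min with 50 ng/mL VEGF165. Lysed in Tris/EDTA/Triton/deoxycholate/SDS buffer with phosphatase and protease inhibitors. Protein equalized by Bradford, about 20 μg resolved on gradient SDS-PAGE. Blots probed for phospho and total VEGFR2 (Tyr1175), ERK1/2 (Thr202/Tyr204) and AKT (Ser473) against actin, with HRP/ECL detection.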

The test system of data set [13] is HT-29. The data set can be described thus: Induction of apoptosis in human HT-29 cells assessed as late apoptotic cells at 1 uM after 24 hrs by Annexin V-FITC/propidium iodide staining based flow cytometric analysis (reference value: 13.4%). In kind it is cell-based. Conditions: ht-29, 24 h.
The test system of data set [14] is HUVEC. Kind of data set: Induction of apoptosis in VEGF-stimulated HUVEC assessed as late apoptotic cells at 10 uM after 24 hrs by Annexin V-FITC/propidium iodide staining based flow cytometric analysis (reference value: 11.3%). In kind it is cell-based. Conditions: human. Summed up:
as §1

In data set [15] the test system is HT-29. Kind of data set: Induction of apoptosis in human HT-29 cells assessed as early apoptotic cells at 20 uM after 24 hrs by Annexin V-FITC/propidium iodide staining based flow cytometric analysis (reference value: 1.9%). In kind it is cell-based. Conditions: ht-29, 24 h.
Data set [16] deals with HUVEC. Kind of data set: Cytotoxicity against HUVEC at 1 to 5 uM measured after 48 hrs. In kind it is cell-based. Conditions: human.
For data set [17], the system named is HUVEC. The data set can be described thus: Effect on total ERK expression in VEGF-induced HUVEC at 1 to 20 uM pre-incubated for 2 hrs followed by VEGF stimulation and measured after 15 mins by Western blot analysis. The class given is ADME, cell-based. Particulars: human, 0.25 h. An outline of the steps: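 HUVECs serum-starved overnight, pretreated with compound (methods: 1, 2.5, 5, 10 μM for 2 h; legend: 1, 5, 10, 20 μM for 1.5 h), then VEGF 50 ng/mL (methods: VEGF165, 15 min; legend: 30 min); lysates equalized by Bradford, ~20 μg protein resolved on gradient SDS-PAGE, immunoblotted, ECL detection.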

Data set [18] relates to HT-29. The data set can be described thus: Antiangiogenic activity in human HT-29 cells assessed as decrease in secreted MMP2 activity at 1 to 20 uM after 24 hrs by gelatin zymography. The class given is functional, cell-based. Summed up: as §3
Data set [19] relates to HUVEC. The data set can be described thus: Antiinvasive activity in HUVEC assessed as inhibition of VEGF-induced cell invasion after 6 hrs by crystal violet staining based transwell assay. Particulars: Homo sapiens. In kind it is functional. Summed up: as §2
The subject of data set [20] is HT-29. The data set can be described thus: Antitumor activity against human HT-29 cells xenografted in mouse assessed as reduction in tumour volume at 60 mg/kg, po administered every other day for 3 weeks and measured at 20 days post-treatment relative to control. The class given is functional. Conditions: HT-29, po.
For data set [21], the target named is Ribosomal protein S6 kinase beta-1 (Homo sapiens) (UniProt P23443). The data set can be described thus: Inhibition of P70S6K (unknown origin) at 10 uM using myelin basic protein as substrate in presence of [gamma-33P]-ATP by scintillation counting analysis relative to control. Summed up: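 Radiometric kinase panel run by a contract lab. Kinase (5–10 mU) in 25 mM Tris pH 7.5, 0.02 mM EGTA, 0.66 mg/mL myelin basic protein, magnesium acetate and [γ-33P]-ATP (about 500 cpm/pmol). Started with Mg-ATP mix, 40 min at room temperature, stopped with 3% phosphoric acid. Spotted on P30 filters, washed in 75 mM phosphoric acid and methanol, scintillation counted. Mean ± SD of three independent experiments.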
Ribosomal protein S6 kinase beta-1 (Homo sapiens), sequence (P23443 whole entry, looked up): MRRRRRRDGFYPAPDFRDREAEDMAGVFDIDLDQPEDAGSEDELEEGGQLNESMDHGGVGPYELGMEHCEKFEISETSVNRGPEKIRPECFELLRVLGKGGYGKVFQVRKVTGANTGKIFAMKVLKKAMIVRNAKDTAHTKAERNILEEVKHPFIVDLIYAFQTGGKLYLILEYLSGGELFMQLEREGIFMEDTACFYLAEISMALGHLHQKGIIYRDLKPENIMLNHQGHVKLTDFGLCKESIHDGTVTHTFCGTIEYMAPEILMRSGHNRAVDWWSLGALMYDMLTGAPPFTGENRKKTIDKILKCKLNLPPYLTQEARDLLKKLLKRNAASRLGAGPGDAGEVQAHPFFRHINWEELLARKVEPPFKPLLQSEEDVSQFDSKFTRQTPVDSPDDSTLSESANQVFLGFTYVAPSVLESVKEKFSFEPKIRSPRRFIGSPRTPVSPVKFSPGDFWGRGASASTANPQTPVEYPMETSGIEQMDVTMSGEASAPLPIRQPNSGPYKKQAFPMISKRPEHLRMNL

pIC50: −log10 of the molar value. Calls of active or inactive are those of the source. The calls are words filed in the database; no cut-off is given here.

Vascular endothelial growth factor receptor 2 (Homo sapiens), sequence (P35968 whole entry): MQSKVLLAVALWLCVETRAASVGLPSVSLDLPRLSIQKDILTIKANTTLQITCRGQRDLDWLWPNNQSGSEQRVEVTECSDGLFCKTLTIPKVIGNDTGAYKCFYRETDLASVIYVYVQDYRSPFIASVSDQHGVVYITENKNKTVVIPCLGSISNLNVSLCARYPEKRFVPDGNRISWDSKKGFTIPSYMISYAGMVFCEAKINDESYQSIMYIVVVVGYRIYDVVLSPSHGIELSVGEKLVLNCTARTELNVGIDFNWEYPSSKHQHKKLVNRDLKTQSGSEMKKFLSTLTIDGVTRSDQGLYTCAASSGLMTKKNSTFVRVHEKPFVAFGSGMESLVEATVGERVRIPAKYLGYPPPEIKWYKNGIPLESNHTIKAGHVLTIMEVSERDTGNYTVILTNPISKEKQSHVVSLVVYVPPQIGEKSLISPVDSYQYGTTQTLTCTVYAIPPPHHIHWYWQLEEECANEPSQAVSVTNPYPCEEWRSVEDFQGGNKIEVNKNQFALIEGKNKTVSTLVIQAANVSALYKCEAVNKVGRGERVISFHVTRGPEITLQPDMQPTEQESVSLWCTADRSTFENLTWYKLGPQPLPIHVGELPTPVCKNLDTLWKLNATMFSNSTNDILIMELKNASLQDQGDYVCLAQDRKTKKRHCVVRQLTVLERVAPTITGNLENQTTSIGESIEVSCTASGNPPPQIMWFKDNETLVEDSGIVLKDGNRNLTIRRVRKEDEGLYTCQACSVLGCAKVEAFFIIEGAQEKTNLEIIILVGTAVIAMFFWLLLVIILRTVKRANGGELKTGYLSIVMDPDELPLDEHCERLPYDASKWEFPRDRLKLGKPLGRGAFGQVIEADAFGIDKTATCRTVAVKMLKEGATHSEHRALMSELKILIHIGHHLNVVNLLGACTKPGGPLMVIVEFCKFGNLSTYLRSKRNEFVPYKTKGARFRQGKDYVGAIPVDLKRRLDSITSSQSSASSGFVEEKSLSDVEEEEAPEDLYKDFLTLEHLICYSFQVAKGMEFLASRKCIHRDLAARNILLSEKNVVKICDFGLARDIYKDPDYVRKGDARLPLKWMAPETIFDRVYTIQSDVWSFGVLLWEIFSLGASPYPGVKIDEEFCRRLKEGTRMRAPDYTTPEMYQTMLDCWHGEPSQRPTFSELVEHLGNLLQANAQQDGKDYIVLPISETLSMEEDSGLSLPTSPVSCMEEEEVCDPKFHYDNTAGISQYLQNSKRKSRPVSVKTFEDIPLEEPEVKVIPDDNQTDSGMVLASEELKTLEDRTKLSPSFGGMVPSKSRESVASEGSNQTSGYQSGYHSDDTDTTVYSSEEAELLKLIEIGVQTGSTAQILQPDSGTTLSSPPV

Regarding `COc1ccc(NC(=O)c2cccc(/C=C3\CC(=O)N(c4ccc(C)cc4)C3=O)c2)cc1`, the Activity is 10.1% in data set [1]; “Non-Toxic” in data set [2]; 4.8% in data set [3]; 5% in data set [4]; 9.8% in [8]; “Non-Toxic” in [9]. For the same molecule, the Activity in data set [13] is reported as 14.4%; in [14] it was 11.7%; in [15], 1.7%; in data set [16], “Non-Toxic”; in data set [17], “Not Active”. In addition, the inhibition at 20 µM in data set [5] was found to be 70%. Further, in [6], the pIC50 was less than 4.00. Also, the inhibition result in data set [7], in data set [10], in [12] and in data set [18] was “Active” each time. Also, the viability at 24 h, 10 µM in data set [11] stood at 77.2%. Further, the inhibition entry in [19] was “Dose-dependent effect”; in [21], 50 to 70%. Besides, the inhibition in vivo at 60 mg/kg in data set [20] is 53.5%.
